# Measured values from article PMC9218157 (Heliyon, 2022).
# Marks after values point to notes of the source that are not given here.
# Assays:
# [1] = DPPH free radical scavenging activity; conditions: mean ± SE; concentration showing 50% of antioxidant activity
# Method in brief: (§1)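 Procedure taken from a cited method; the paper gives no reagent levels, times or read-out wavelength. Test compounds were a pyridine Schiff base ligand and its Cu(II) and Zn(II) complexes, with butylated hydroxyanisole (BHA) as positive control.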
# [2] = target: T1, type-VI B porcine pancreatic α-amylase (Sus scrofa, UniProt P00690); test: Inhibition of α-amylase; type: biochemical
# T1 sequence (P00690 16-511): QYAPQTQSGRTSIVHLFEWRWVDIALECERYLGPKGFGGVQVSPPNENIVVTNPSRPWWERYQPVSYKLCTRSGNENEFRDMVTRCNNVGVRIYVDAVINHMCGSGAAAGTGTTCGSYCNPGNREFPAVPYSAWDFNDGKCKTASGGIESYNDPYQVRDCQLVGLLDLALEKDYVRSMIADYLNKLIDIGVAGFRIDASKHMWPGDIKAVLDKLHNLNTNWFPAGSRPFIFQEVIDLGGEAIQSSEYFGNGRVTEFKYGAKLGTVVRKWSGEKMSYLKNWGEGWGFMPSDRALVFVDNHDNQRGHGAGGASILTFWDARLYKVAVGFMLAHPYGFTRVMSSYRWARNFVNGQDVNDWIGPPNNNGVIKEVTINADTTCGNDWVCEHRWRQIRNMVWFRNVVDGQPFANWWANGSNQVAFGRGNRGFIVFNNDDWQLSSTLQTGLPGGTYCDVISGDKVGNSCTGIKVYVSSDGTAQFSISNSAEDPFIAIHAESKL
# [3] = ABTS cation radical scavenging activity; conditions: mean ± SE; concentration showing 50% of antioxidant activity
# Method in brief: as §1
# [4] = Superoxide anion radical scavenging activity; conditions: mean ± SE; concentration showing 50% of antioxidant activity
# Method in brief: as §1
smiles,measurement,setting,value
"COc1cc(C=Nc2ccc([N+](=O)[O-])cn2)ccc1O [HL, 2-methoxy-4-(((5-nitropyridin-2-yl)imino)methyl)phenol]",EC50 Radical scavenging activities DPPH,[1],3.10 ± 0.47^d mg/mL
same,IC50,[2],11.3 mM
same,EC50 Radical scavenging activities ABTS,[3],4.65 ± 0.61^d mg/mL
same,EC50 Radical scavenging activities Superoxide,[4],5.25 ± 2.35^d mg/mL
